Measurements gathered from unrelated publications.
Protocols differ between the studies behind these lines. In brackets after ≈: the same amount, converted by molar mass.
Effect on: microbial growth

| Compound | organism | technique | strain | MIC |
| --- | --- | --- | --- | --- |
| Cc1ccc2[nH]nc(-c3nnc(Nc4ccc(Cl)c(Br)c4)s3)c2c1 | Serratia marcescens | – | ATCC8100 | 270 µg/mL (≈ 641 µM) |
| COc1ccc(N=Nc2c(N)nn3c(-c4ccco4)cc(-c4ccc(OCc5ccccc5)cc4)nc23)cc1 | Enterobacter cloacae | – | ATCC23355 | 7.81 µg/mL (≈ 15.1 µM) |
| C[C@@H](O)[C@H]1C(=O)N2C(C(=O)O)=C(S[C@@H]3CN[C@H](C(=O)N(C)C)C3)[C@H](C)[C@H]12 | Enterobacter cloacae | broth dilution | ATCC13047 | 0.125 µg/mL (≈ 0.326 µM) |
| Nc1nn2c(-c3ccc(Cl)cc3Cl)cc(-c3ccc(OCc4ccccc4)cc3)nc2c1N=Nc1ccc(F)cc1 | Enterobacter cloacae | – | ATCC23355 | 15.6 µg/mL (≈ 26.7 µM) |
| Cc1ccc2[nH]nc(-c3nnc(Nc4ccc([N+](=O)[O-])cc4)s3)c2c1 | Serratia marcescens | – | ATCC8100 | 56.2 µg/mL (≈ 159 µM) |
| COc1ccc(N=Nc2c(N)nn3c(-c4ccc(Cl)cc4Cl)cc(-c4ccc(OCc5ccccc5)cc4)nc23)cc1 | Enterobacter cloacae | – | ATCC23355 | 62.5 µg/mL (≈ 105 µM) |
| Cc1ccc2[nH]nc(-c3nnc(Nc4ccc(F)cc4)s3)c2c1 | Serratia marcescens | – | ATCC8100 | 56.9 µg/mL (≈ 175 µM) |
| Cc1ccc(N=Nc2c(N)nn3c(-c4ccco4)cc(-c4ccc(OCc5ccccc5)cc4)nc23)cc1 | Enterobacter cloacae | – | ATCC23355 | 31.3 µg/mL (≈ 62.5 µM) |
| CC[C@H]1OC(=O)[C@H](C)[C@@H](O[C@H]2C[C@@](C)(OC)[C@@H](O)[C@H](C)O2)[C@H](C)[C@@H](O[C@@H]2O[C@H](C)C[C@H](N(C)C)[C@H]2O)[C@](C)(O)C[C@@H](C)CN(C)[C@H](C)[C@@H](O)[C@]1(C)O | Enterobacter cloacae | broth dilution | ATCC13047 | 4 µg/mL (≈ 5.34 µM) |
| CCCCCCC#Cc1cncc(-c2nnc(SCc3cc([N+](=O)[O-])cc([N+](=O)[O-])c3)n2CCCN)c1 | Enterobacter cloacae | broth dilution | DSM30054 | > 64 µg/mL |
| Cc1ccc2[nH]nc(-c3nnc(Nc4ccc(Cl)c(Cl)c4)s3)c2c1 | Serratia marcescens | – | ATCC8100 | 110 µg/mL (≈ 292 µM) |
| CCCCCCC#Cc1cncc(-c2nnc(SCc3ccc([N+](=O)[O-])o3)n2CCCN)c1 | Enterobacter cloacae | broth dilution | DSM30054 | > 64 µg/mL |
| Cc1ccc2[nH]nc(-c3nnc(Nc4ccc(F)cc4Cl)s3)c2c1 | Serratia marcescens | – | ATCC8100 | 85.2 µg/mL (≈ 237 µM) |
| CCCCCCC#Cc1cncc(-c2nnc(SCc3ccc([N+](=O)[O-])cc3)n2CCCN)c1 | Enterobacter cloacae | broth dilution | DSM30054 | > 64 µg/mL |
| CO/N=C(\C(=O)N[C@@H]1C(=O)N2C(C(=O)O)=CCS[C@H]12)c1csc(N)n1 | Enterobacter cloacae | broth dilution | ATCC13047 | 2 µg/mL (≈ 5.22 µM) |
| Cc1ccc(N=Nc2c(N)nn3c(-c4ccc(Cl)cc4Cl)cc(-c4ccc(OCc5ccccc5)cc4)nc23)cc1 | Enterobacter cloacae | – | ATCC23355 | 31.3 µg/mL (≈ 54 µM) |
